Converted amounts (≈) assume the structure as drawn.
Key:
[1] = system: Candida albicans; test: Antifungal activity against Candida albicans ATCC 36082 by broth microdilution assay; type: functional
[2] = system: Nakaseomyces glabratus; test: Antifungal activity against Candida glabrata ATCC 34138 by broth microdilution assay; type: functional
[3] = system: Pichia kudriavzevii; test: Antifungal activity against Candida krusei ATCC 6528 by broth microdilution assay; type: functional
[4] = system: Clavispora lusitaniae; test: Antifungal activity against Candida lusitaniae ATCC 42720 by broth microdilution assay; type: functional
[5] = system: Candida tropicalis; test: Antifungal activity against Candida tropicalis ATCC 750 by broth microdilution assay; type: functional
[6] = system: Candida parapsilosis; test: Antifungal activity against Candida parapsilosis ATCC 21019 by broth microdilution assay; type: functional; settings: Lodderomyces parapsilosis
[7] = system: Aspergillus fumigatus; test: Antifungal activity against Aspergillus fumigatus ATCC 16424 by broth microdilution assay; type: functional
[8] = system: Aspergillus flavus; test: Antifungal activity against Aspergillus flavus ATCC MYA-1004 by broth microdilution assay; type: functional
[9] = system: Aspergillus terreus; test: Antifungal activity against Aspergillus terreus ATCC 28301 by broth microdilution assay; type: functional
[10] = system: Aspergillus niger; test: Antifungal activity against Aspergillus niger ATCC 9042 by broth microdilution assay; type: functional
[11] = system: Cryptococcus neoformans; test: Antifungal activity against Cryptococcus neoformans ATCC 24065 by broth microdilution assay
[12] = system: Candida albicans; test: Antifungal activity against systemic Candida albicans ATCC 36082 infection model in ICR mouse assessed as survival at 20 mg/kg, po; type: functional
How it was run: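 C. albicans ATCC 36082 given systemically, about 5 × 10⁵ cells per animal. Oral dosing at 20 mg/kg once daily started 2 h post-infection and continued for 7 consecutive days. Read-out was mean survival days, compared against an untreated infected control group.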

[13] = system: HepG2; test: Cytotoxicity against human HepG2 cells by neutral red uptake assay; type: functional
How it was run: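 Human hepatoma HepG2 cells; neutral red uptake read-out following a previously described protocol; the value is the CC50 (concentration giving half-maximal cytotoxicity); ketoconazole served as reference agent.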

Row | SMILES | MIC80 [1] [µg/mL] | MIC80 [2] [µg/mL] | MIC80 [3] [µg/mL] | MIC80 [4] [µg/mL] | MIC80 [5] [µg/mL] | MIC80 [6] [µg/mL] | MIC80 [7] [µg/mL] | MIC80 [8] [µg/mL] | MIC80 [9] [µg/mL] | MIC80 [10] [µg/mL] | MIC80 [11] [µg/mL] | Survival [12] [days] | CC50 [13] [µM]
1 | NN(Cc1ccccc1)C[C@](O)(Cn1cncn1)c1ccc(F)cc1F | 1 (≈ 2.78 µM) | – | – | – | – | – | – | – | – | – | – | – | –
2 | C[C@@H](n1nc(-c2ccccc2)c2cc([N+](=O)[O-])ccc21)[C@](O)(Cn1cncn1)c1ccc(F)cc1F | 2 (≈ 4.08 µM) | – | – | – | – | – | – | – | – | – | – | – | –
3 | CCc1nn([C@H](C)[C@](O)(Cn2cncn2)c2ccc(F)cc2F)c2ccc(F)cc12 | ≤ 0.015 | 4 (≈ 9.63 µM) | 2 (≈ 4.81 µM) | 0.063 (≈ 0.152 µM) | 2 (≈ 4.81 µM) | 0.125 (≈ 0.301 µM) | 16 (≈ 38.5 µM) | > 16 | > 16 | > 16 | 0.125 (≈ 0.301 µM) | – | –
4 | Cc1nn([C@H](C)[C@](O)(Cn2cncn2)c2ccc(F)cc2F)c2cc(F)ccc12 | 0.031 (≈ 0.0772 µM) | > 8 | 8 (≈ 19.9 µM) | 0.25 (≈ 0.623 µM) | > 8 | 0.5 (≈ 1.25 µM) | 16 (≈ 39.9 µM) | > 16 | > 16 | > 16 | 0.5 (≈ 1.25 µM) | – | –
5 | C[C@@H](n1ncc2cc(Cl)ccc21)[C@](O)(Cn1cncn1)c1ccc(F)cc1F | ≤ 0.015 | 4 (≈ 9.91 µM) | 2 (≈ 4.95 µM) | ≤ 0.015 | 0.5 (≈ 1.24 µM) | 0.125 (≈ 0.31 µM) | 2 (≈ 4.95 µM) | 4 (≈ 9.91 µM) | 4 (≈ 9.91 µM) | 8 (≈ 19.8 µM) | 0.031 (≈ 0.0768 µM) | – | –
6 | C[C@@H](n1ncc2cc([N+](=O)[O-])ccc21)[C@](O)(Cn1cncn1)c1ccc(F)cc1F | ≤ 0.015 | 4 (≈ 9.65 µM) | 0.25 (≈ 0.603 µM) | ≤ 0.015 | 0.031 (≈ 0.0748 µM) | 0.031 (≈ 0.0748 µM) | 1 (≈ 2.41 µM) | 1 (≈ 2.41 µM) | 2 (≈ 4.83 µM) | 2 (≈ 4.83 µM) | 0.063 (≈ 0.152 µM) | 12.4 | –
7 | C[C@@H](n1ncc2c([N+](=O)[O-])cccc21)[C@](O)(Cn1cncn1)c1ccc(F)cc1F | ≤ 0.015 | 2 (≈ 4.83 µM) | 1 (≈ 2.41 µM) | ≤ 0.015 | ≤ 0.015 | 0.031 (≈ 0.0748 µM) | 1 (≈ 2.41 µM) | 2 (≈ 4.83 µM) | 1 (≈ 2.41 µM) | 2 (≈ 4.83 µM) | 0.031 (≈ 0.0748 µM) | – | –
8 | C[C@@H](n1cc2c([N+](=O)[O-])cccc2n1)[C@](O)(Cn1cncn1)c1ccc(F)cc1F | ≤ 0.015 | > 8 | 4 (≈ 9.65 µM) | 0.125 (≈ 0.302 µM) | 1 (≈ 2.41 µM) | 0.25 (≈ 0.603 µM) | 1 (≈ 2.41 µM) | 2 (≈ 4.83 µM) | 1 (≈ 2.41 µM) | 4 (≈ 9.65 µM) | 0.063 (≈ 0.152 µM) | – | –
9 | C[C@@H](n1cnc2cc(Cl)ccc2c1=O)[C@](O)(Cn1cncn1)c1ccc(F)cc1F [ALBACONAZOLE] | ≤ 0.015 | 8 (≈ 18.5 µM) | 0.25 (≈ 0.579 µM) | ≤ 0.015 | 0.031 (≈ 0.0718 µM) | ≤ 0.015 | 0.5 (≈ 1.16 µM) | 0.5 (≈ 1.16 µM) | 1 (≈ 2.32 µM) | 2 (≈ 4.63 µM) | ≤ 0.015 | – | –
10 | C[C@@H]1[C@H](O)[C@@H](C)/C=C/C=C/C=C/C=C/C=C/C=C/C=C/[C@H](O[C@@H]2O[C@H](C)[C@@H](O)[C@H](N)[C@@H]2O)C[C@@H]2O[C@](O)(C[C@@H](O)C[C@@H](O)[C@H](O)CC[C@@H](O)C[C@@H](O)CC(=O)O[C@H]1C)C[C@H](O)[C@H]2C(=O)O [AMPHOTERICIN B] | – | – | – | – | – | – | 1 (≈ 1.08 µM) | 4 (≈ 4.33 µM) | 2 (≈ 2.16 µM) | 0.5 (≈ 0.541 µM) | – | – | –
11 | OC(Cn1cncn1)(Cn1cncn1)c1ccc(F)cc1F [FLUCONAZOLE] | 2 (≈ 6.53 µM) | > 8 | > 8 | 8 (≈ 26.1 µM) | > 8 | > 8 | > 128 | > 128 | > 128 | > 128 | 8 (≈ 26.1 µM) | – | –
12 | CC(=O)N1CCN(c2ccc(OCC3COC(Cn4ccnc4)(c4ccc(Cl)cc4Cl)O3)cc2)CC1 (centres undefined) [KETOCONAZOLE] | – | 4 (≈ 7.53 µM) | – | – | – | – | – | – | – | – | – | – | 51
13 | C[C@@H](c1nc(-c2ccc(C#N)cc2)cs1)[C@](O)(Cn1cncn1)c1ccc(F)cc1F [RAVUCONAZOLE] | ≤ 0.015 | 2 (≈ 4.57 µM) | 0.125 (≈ 0.286 µM) | ≤ 0.015 | ≤ 0.015 | ≤ 0.015 | 0.125 (≈ 0.286 µM) | 0.5 (≈ 1.14 µM) | 0.5 (≈ 1.14 µM) | 1 (≈ 2.29 µM) | ≤ 0.015 | – | –
14 | C[C@@H](c1ncncc1F)[C@](O)(Cn1cncn1)c1ccc(F)cc1F [VORICONAZOLE] | ≤ 0.015 | 4 (≈ 11.5 µM) | 1 (≈ 2.86 µM) | 0.063 (≈ 0.18 µM) | 0.25 (≈ 0.716 µM) | 0.25 (≈ 0.716 µM) | 0.25 (≈ 0.716 µM) | 0.5 (≈ 1.43 µM) | 1 (≈ 2.86 µM) | 1 (≈ 2.86 µM) | 0.125 (≈ 0.358 µM) | – | –
